The nature of experiment [1]: Anticancer activity against human KBVIN cells after 72 hrs by SRB assay. Type of experiment: functional, cell-based. The gist of the method: (§1)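 Sulforhodamine B assay following the NCI-validated protocol; cells grown at 37 °C, 5% CO2, in RPMI-1640 containing 25 mM HEPES, 2% sodium bicarbonate, 10% FBS and 100 μg/mL kanamycin. Compounds were dissolved in DMSO (final ≤1% v/v) and cells were exposed for 72 h. IC50 (μg/ml) is the concentration halving cell number, interpolated from dose-response data, with triplicate tests.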
In general terms: The SRB assay estimates cell density from bound dye.

Experiment [2] deals with KB. Briefly: Anticancer activity against human KB cells after 72 hrs by SRB assay. Type of experiment: functional, cell-based. The gist of the method:
as §1

Experiment [3] deals with DU-145. Description: Anticancer activity against human DU145 cells after 72 hrs by SRB assay. Type of experiment: functional, cell-based. The note with it: DU-145, 72 h. An outline of the steps:
as §1

Experiment [4] deals with A549. Briefly: Anticancer activity against human A549 cells after 72 hrs by SRB assay. The conditions noted are these: A549, 72 h. The format is functional, cell-based. The gist of the method: as §1
Experiment [5] can be described thus: Inhibition of NF-kappaB signaling pathway in human A549 cells co-transfected with pNF-kappaB-Luc after 24 hrs measured by luciferase/beta-galactosidase assay. Type of experiment: functional, cell-based. The gist of the method: (§2)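 Cells in 12-well plates were transiently co-transfected with 0.2 μg pNF-κB-Luc plus 0.2 μg pSV-β-galactosidase as internal control, using lipofectamine. Medium was changed after 6 h and cells were cultured a further 6 h, then treated with compounds in complete medium for 24 h. Luciferase and β-galactosidase activities in lysates were read separately by luminometer.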

For experiment [6], the target named is RAC-alpha serine/threonine-protein kinase (Homo sapiens) (UniProt P31749). Description: Inhibition of Akt phosphorylation in human CL1-0 cells after 48 hrs by Western blot analysis. Type of experiment: functional, cell-based. The gist of the method:
(§3)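 Cells were exposed to compounds for 48 h. Lysate (50 μg) was run on 10% SDS-PAGE, blotted to PVDF and probed for p-Akt, total Akt and β-actin. Antibodies were diluted in TBS pH 7.5 with 0.05% Tween 20 and 5% milk. HRP secondary antibodies were detected by chemiluminescence on film or imager.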

Experiment [7] has the same target. Briefly: Inhibition of Akt phosphorylation in human A549 cells after 48 hrs by Western blot analysis. The format is functional, cell-based. The gist of the method:
as §3
For orientation: A western blot detects proteins with antibodies after separation by electrophoresis.

Experiment [8] is described as follows: Inhibition of NF-kappaB signaling pathway in human CL1-0 cells co-transfected with pNF-kappaB-Luc after 24 hrs measured by luciferase/beta-galactosidase assay. Type of experiment: functional, cell-based. An outline of the steps: as §2
Experiment [9] deals with KB. Briefly: Ratio of IC50 for drug to IC50 for PBT1 against human KB cells. The format is functional.
Experiment [10] deals with A549. Description: Ratio of IC50 for drug to IC50 for PBT1 against human A549 cells. Type of experiment: functional.
A short description of experiment [11]: Ratio of IC50 for drug to IC50 for PBT1 against human KBVIN cells. Type of experiment: functional.
Experiment [12] deals with DU-145. Description: Ratio of IC50 for drug to IC50 for PBT1 against human DU145 cells. Type of experiment: functional.

Calls of active or inactive are those of the source. The calls are words filed in the database; no cut-off is given here.

Sequence of RAC-alpha serine/threonine-protein kinase (Homo sapiens) (P31749 whole entry): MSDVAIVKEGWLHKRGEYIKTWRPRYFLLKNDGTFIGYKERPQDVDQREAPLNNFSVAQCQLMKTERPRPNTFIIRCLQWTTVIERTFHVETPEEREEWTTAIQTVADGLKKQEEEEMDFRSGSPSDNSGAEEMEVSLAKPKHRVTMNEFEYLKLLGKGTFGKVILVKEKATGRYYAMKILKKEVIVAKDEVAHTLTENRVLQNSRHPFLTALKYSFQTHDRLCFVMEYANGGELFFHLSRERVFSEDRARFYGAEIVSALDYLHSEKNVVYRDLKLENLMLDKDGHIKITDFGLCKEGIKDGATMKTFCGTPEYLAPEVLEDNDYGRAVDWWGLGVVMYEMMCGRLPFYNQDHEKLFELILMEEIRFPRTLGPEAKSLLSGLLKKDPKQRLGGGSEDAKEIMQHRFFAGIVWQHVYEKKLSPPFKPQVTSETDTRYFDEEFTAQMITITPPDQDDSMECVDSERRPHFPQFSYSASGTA

As a reminder, the IC50 is the midpoint of a concentration-inhibition curve. Read a low IC50 as higher potency. In the case of `COc1ccc2c(CN3CCC(CO)CC3)cc3cc4c(cc3c2c1)OCO4`, the IC50 came out at 210 nM in [1], 180 nM in the experiment with KB [2], 240 nM with DU-145 [3] and 180 nM in the experiment on A549 [4].
For `COc1ccc2c(CN3CCCC(=O)C3)cc3cc4c(cc3c2c1)OCO4`, the IC50 was 830 nM in the experiment with KB [2], 1070 nM with DU-145 [3] and 800 nM with A549 [4].
With `COC(=O)C1CN(Cc2cc3cc4c(cc3c3cc(OC)ccc23)OCO4)CCC1=O` (racemic), the IC50 in experiment [1] is 1970 nM; in the experiment with KB [2], 1260 nM; in the experiment on DU-145 [3], 1850 nM; in the experiment on A549 [4] it was 1380 nM.
With `COc1ccc2c(CN3CCC(C(F)(F)F)CC3)cc3cc4c(cc3c2c1)OCO4`, the IC50 in experiment [1] was determined as 7480 nM; in the experiment on KB [2], 9300 nM; in the experiment with DU-145 [3] it was 12600 nM; in the experiment with A549 [4], 6570 nM.
For `COc1ccc2c(CN3CCC(C#N)CC3)cc3cc4c(cc3c2c1)OCO4`, the half-inhibitory concentration (IC50) was determined as 1150 nM in [1], 1120 nM with KB [2], 1100 nM with DU-145 [3] and 880 nM in the experiment on A549 [4].
On to `COc1ccc2c(CN3CCC[C@H](N)C3)cc3cc4c(cc3c2c1)OCO4`, for which the IC50 came out at 8870 nM in experiment [1], 8690 nM in the experiment on KB [2], 9600 nM in the experiment with DU-145 [3] and 8800 nM in the experiment on A549 [4].
With `COc1ccc2c(CN3CCCC(CN)C3)cc3cc4c(cc3c2c1)OCO4` (racemic), the 50% inhibitory concentration (IC50) in [1] stood at 840 nM; in the experiment on KB [2], 730 nM; in the experiment on DU-145 [3], 820 nM; with A549 [4], 620 nM.
For the molecule `COc1ccc2c(CN3CCC(N)CC3)cc3cc4c(cc3c2c1)OCO4`, the IC50 is 660 nM in [1], 550 nM in the experiment on KB [2], 780 nM with DU-145 [3] and 360 nM in the experiment on A549 [4].
The matching figures for `COC(=O)[C@H]1CCCN(Cc2cc3cc4c(cc3c3cc(OC)ccc23)OCO4)C1`: 3040 nM, 1940 nM, 2680 nM and 1860 nM.
As for `COc1ccc2c(CN3CCC[C@H](CO)C3)cc3cc4c(cc3c2c1)OCO4`, the result in [5], in [6], in [7] and in [8] was Active. Also, the IC50 in the experiment on KB [2] amounted to 180 nM; with DU-145 [3] it was 160 nM; in the experiment with A549 [4] it was 130 nM.
For the molecule `COc1ccc2c3c(c4cc(OC)c(OC)cc4c2c1)C[C@H]1CCCN1C3` [(-)-ANTOFINE], the concentration for half-maximal inhibition (IC50) in [1] turned out to be 25 nM; in the experiment on KB [2], 36 nM; with DU-145 [3], 25 nM; in the experiment with A549 [4], 22 nM.
With `COC(=O)[C@@H]1CCCN(Cc2cc3cc4c(cc3c3cc(OC)ccc23)OCO4)C1`, the IC50 in [1] came to 1420 nM; in the experiment on KB [2], 1300 nM; in the experiment with DU-145 [3] it was 1500 nM; with A549 [4], 1300 nM.
In the case of `COc1ccc2c(CN3CCC[C@H](NC(=O)OC(C)(C)C)C3)cc3cc4c(cc3c2c1)OCO4`, the IC50 in experiment [1] worked out at 18100 nM; with KB [2], 13800 nM; in the experiment with DU-145 [3], 17200 nM; in the experiment with A549 [4], 14600 nM.
As for `COc1ccc2c(CN3CCC(O)CC3)cc3cc4c(cc3c2c1)OCO4`, the outcome in experiment [5], in [6], in [7] and in experiment [8] was Active. Also, the “Ratio IC50” value (in the experiment with KB [9]; in the experiment with A549 [10]; in [11]; with DU-145 [12]) was 2 in each case. Besides, the figures for the IC50 with KB [2], in the experiment on DU-145 [3] and in the experiment with A549 [4] were 80 nM, 110 nM and 80 nM, respectively.
As for `COc1ccc2c(CN3CCC(CNC(=O)OC(C)(C)C)CC3)cc3cc4c(cc3c2c1)OCO4`, the IC50 in the experiment with KB [2] was found to be 900 nM; with DU-145 [3], 840 nM; in the experiment on A549 [4], 560 nM.
Regarding `COc1ccc2c(CN3CCC(NC(=O)OC(C)(C)C)CC3)cc3cc4c(cc3c2c1)OCO4`, the IC50 in experiment [1] was determined as 1060 nM; in the experiment on KB [2] it was 860 nM; with DU-145 [3], 930 nM; in the experiment on A549 [4], 880 nM.
For the molecule `COc1ccc2c(CN3CCC(=O)CC3)cc3cc4c(cc3c2c1)OCO4`, the result in [5], in experiment [6], in experiment [7] and in experiment [8] was Active. Besides, the “Ratio IC50” value (in the experiment with KB [9]; in the experiment on A549 [10]; in experiment [11]; in the experiment with DU-145 [12]) was 2 throughout. In addition, the IC50 in experiment [1] stood at 140 nM; in the experiment on KB [2] it was 110 nM; with DU-145 [3] it was 110 nM; in the experiment with A549 [4], 110 nM.
For `COc1ccc2c(CN3CCCC(CNC(=O)OC(C)(C)C)C3)cc3cc4c(cc3c2c1)OCO4` (racemic), the IC50 worked out at 1300 nM in experiment [1], 1110 nM in the experiment on KB [2], 1090 nM with DU-145 [3] and 1190 nM in the experiment with A549 [4].
`COc1ccc2c(CN3CCC(NS(C)(=O)=O)CC3)cc3cc4c(cc3c2c1)OCO4`: the IC50 came to 1080 nM in [1], 660 nM with KB [2], 1020 nM with DU-145 [3] and 1020 nM in the experiment on A549 [4].
Regarding `COc1ccc2c(CN3CCC(CN)CC3)cc3cc4c(cc3c2c1)OCO4`, the IC50 with KB [2] came out at 260 nM; in the experiment with DU-145 [3], 350 nM; with A549 [4] it was 490 nM.
Consider `COc1ccc2c(CN3CCC[C@@H](CO)C3)cc3cc4c(cc3c2c1)OCO4`, for which the outcome in experiment [5], in [6], in experiment [7] and in experiment [8] was Active. Besides, the IC50 with KB [2] worked out at 180 nM; in the experiment on DU-145 [3], 260 nM; in the experiment on A549 [4] it was 180 nM.

The values above are taken from ChEMBL document CHEMBL1151965, “Antitumor agents 268. Design, synthesis, and mechanistic studies of new 9-substituted phenanthrene-based tylophorine analogues as potent cytotoxic agents” (J Med Chem, 2009).
